Results on twelve compounds are retold here after ChEMBL document CHEMBL1149291, “Discovery of N-(2-chloro-6-methyl- phenyl)-2-(6-(4-(2-hydroxyethyl)- piperazin-1-yl)-2-methylpyrimidin-4-ylamino)thiazole-5-carboxamide (BMS-354825), a dual Src/Abl kinase inhibitor with potent antitumor activity in preclinical assays” (J Med Chem, 2004).

For orientation: AUC(0-t) means exposure summed from dosing to a finite time, without extrapolation to infinity. A lower AUC(0-t) goes with low exposure. In general, IC50 refers to the midpoint of a concentration-inhibition curve. A word on the Cmax: it is the highest concentration seen after dosing. Broadly, the AUC is the area under the concentration-time curve, a measure of exposure. Read a high AUC as more exposure. The clearance is the volume of plasma or blood freed of the substance per unit of time. A low value points to inefficient removal. As usually defined, the MRT is a mean duration of stay, worked out from the concentration-time curve. The Tmax is the time at which the peak concentration occurs.

Series [1] is described as follows: AUC (0-4 hrs) in BALB/c mouse at 50 mg/kg, po after 4 hrs. Type of series: ADME, organism-based. Details: time < 4 hr, dose 50 mg/kg, route oral. The conditions noted are these: plasma. In outline: (§1)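 Mouse 4 h oral exposure screen: oral dose of 50 mg/kg given as a solution in 1:1 propylene glycol:water. Plasma drug levels followed over 4 h, giving AUC(0-4h), peak concentration (Cmax) and the concentration at 4 h.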

The test system of the next series is MDA-MB-231. Description: cells. Particulars: Homo sapiens, MDA-MB-231, 72 h.
A further series relates to PC-3. Description: cells. Particulars: Homo sapiens, PC-3, 72 h.
The nature of series [2]: Plasma concentration in BALB/c mouse at 50 mg/kg, po after 4 hrs. Further details: dose 50 mg/kg, route oral. Format: ADME, organism-based. Put shortly: as §1
The subject of another series is K562. The series is described as follows: Antiproliferative activity against human K562 cells after 72 hrs. Format: functional, cell-based. The conditions noted are these: K562, 72 h.
The next series has as its system WiDr. Description: cells. Particulars: Homo sapiens, 72 h.
Series [3] is described as follows: Cmax in BALB/c mouse at 50 mg/kg, po after 4 hrs. Type of series: ADME, organism-based. Further details: dose 50 mg/kg, route oral. Particulars: in vivo. Put shortly: as §1
Series [4] is described as follows: AUC (total) in Sprague-Dawley rat at 10 mg/kg, iv. Further details: dose 10 mg/kg, route intravenous. Format: ADME, organism-based. The conditions noted are these: plasma. Put shortly:
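Sprague–Dawley rats; single 10 mg/kg intravenous dose as a solution in citric acid buffer at pH 4.6. Total plasma AUC (μM·h) taken from the pharmacokinetic profile alongside Cmax, t1/2, MRT, clearance and Vss.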

A further series relates to Serum. The series is described as follows: (§2) Protein binding in human serum at 10 uM. Type of series: ADME, cell-free. Particulars: 10 µM. Put shortly:
(§3)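 Binding to human serum proteins measured at a compound concentration of 10 μM.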

Series [5] in a line: AUC (total) in Sprague-Dawley rat at 10 mg/kg, po. Format: ADME, organism-based. Details: dose 10 mg/kg, route oral. The conditions noted are these: plasma. Put shortly: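 Sprague–Dawley rats; single 10 mg/kg oral dose given as a solution. Total plasma AUC (μM·h) taken from the pharmacokinetic profile alongside Cmax, Tmax, t1/2 and MRT.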
For series [6], the system named is Rattus norvegicus. Description: Oral bioavailability in Sprague-Dawley rat at 10 mg/kg, po. Type of series: ADME, organism-based. Particulars: in vivo. In outline:
(§4)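 Sprague–Dawley rats each given 10 mg/kg of compound, either intravenously or orally, in separate arms. Pharmacokinetic parameters were reported for each route as means with a variability term in parentheses. These were Cmax, Tmax, AUCtot, t1/2, MRT, and, for the iv dose, Cl and Vss. Oral bioavailability (Fpo) was reported for the oral arm.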

Series [7] concerns Rattus norvegicus. The series is described as follows: Clearance in Sprague-Dawley rat at 10 mg/kg, iv. Type of series: ADME, organism-based. Details: dose 10 mg/kg, route intravenous. The conditions noted are these: in vivo. Put shortly: (§5)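 Sprague-Dawley rats dosed at 10 mg/kg, either iv or orally, with drug as a solution in citric acid buffer pH 4.6. Parameters derived from plasma levels: Cmax, Tmax, AUCtot, t1/2, MRT, clearance, Vss, and oral bioavailability.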

Series [8] is described as follows: Cmax in Sprague-Dawley rat at 10 mg/kg, po. Type of series: ADME, organism-based. Further details: dose 10 mg/kg, route oral. The conditions noted are these: in vivo. In outline:
as §4

Series [9] is described as follows: Cmax in Sprague-Dawley rat at 10 mg/kg, iv. Format: ADME, organism-based. Further details: dose 10 mg/kg, route intravenous. Particulars: in vivo. In outline:
as §4

Series [10] in a line: Mean residence time in Sprague-Dawley rat at 10 mg/kg, iv. Format: ADME, organism-based. Further details: dose 10 mg/kg, route intravenous. The conditions noted are these: in vivo. In outline: as §5
The species named for another series is Mus musculus. The series is described as follows: Toxicity in nude mouse. Type of series: organism-based. Particulars: in vivo. In outline:
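K562 cells implanted subcutaneously in nude mice and staged to about 300 mg tumors. Oral dosing once daily at 5 or 50 mg/kg on a 5 day on/2 day off schedule for two cycles. Toxicity scored as animal deaths or lack of weight gain.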

A short description of series [11]: Tmax in Sprague-Dawley rat at 10 mg/kg, po. Format: ADME, organism-based. Further details: dose 10 mg/kg, route oral. Particulars: in vivo. In outline:
as §5

Series [12] is described as follows: Mean residence time in Sprague-Dawley rat at 10 mg/kg, po. Format: ADME, organism-based. Details: dose 10 mg/kg, route oral. Particulars: in vivo. Put shortly:
as §5

Series [13] is described as follows: Volume of distribution in Sprague-Dawley rat at 10 mg/kg, iv. Type of series: ADME, organism-based. Further details: dose 10 mg/kg, route intravenous. The conditions noted are these: in vivo, read-out: Vss. Put shortly:
as §5

Series [14] is described as follows: as §2. Particulars: read-out: PPB (converted). Type of series: ADME, cell-free. Put shortly: as §3

Each structure is given as a SMILES string.

Turning to `Cc1cccc(Cl)c1NC(=O)c1cnc(Nc2cc(N3CCOCC3)ncn2)s1`, in series [1], the exposure AUC(0-t) at 4 h stood at 1.7 µM·h. The IC50 in the series on MDA-MB-231 is 45 nM; in the series with PC-3 it was 24 nM; with K562 it was less than 3 nM; with WiDr, 270 nM. In [2], this compound came in with a concentration at 4 h of 220 nM. In addition, the peak level in series [3] (Cmax) was 960 nM.
`Cc1nc(Nc2ncc(C(=O)Nc3c(C)cccc3Cl)s2)cc(N2CCN(CCO)CC2)n1.O` [DASATINIB]: the AUC(0-t) at 4 h in series [1] was 4.8 µM·h. For the same compound, the figures for the AUC in series [4] and in series [5] were 13.9 µM·h and 3.8 µM·h, respectively. In the series on Serum, the PPB is on record as 91%. Besides, the IC50 is 12 nM in the series with MDA-MB-231, 9.4 nM in the series on PC-3, less than 1 nM in the series with K562 and 52 nM in the series on WiDr. This compound displayed a concentration at 4 h in [2] of 700 nM. Moreover, the F in the series on Rattus norvegicus [6] worked out at 27%. In the series on Rattus norvegicus [7], this compound registered a clearance of 26.4 mL/min/kg. Moreover, the Cmax in series [8] was 500 nM; in [9], 13.2 µM; in [3], 2700 nM. Further, the MRT came out at 4.1 h in [10] and 6.7 h in series [12]. Besides, the Activity result in the series filed under Mus musculus is listed as “Non-toxic”. Further, the Tmax in series [11] worked out at 2.2 h. The Vd in series [13] is 6.3 L/kg.
The compound `Cc1cccc(Cl)c1NC(=O)c1cnc(Nc2cccc(NCCO)n2)s1` yielded an area under the curve AUC(0-t) at 4 h in series [1] of 7.2 µM·h. For the same compound, in [14], the fraction unbound at 10 µM was 0.08. Also, the IC50 in the series with MDA-MB-231 is 3.1 nM; in the series with PC-3 it was 13 nM; in the series on K562 it was less than 3 nM; with WiDr, 7.9 nM. Besides, the concentration at 4 h in [2] turned out to be 300 nM. Also, the Cmax in [3] was 7000 nM.
In turn, `Cc1nc(Nc2ncc(C(=O)Nc3c(C)cccc3Cl)s2)cc(N2CCOCC2)n1` gave an AUC(0-t) at 4 h in series [1] of 0.16 µM·h. Moreover, the IC50 in the series with MDA-MB-231 is 16 nM; in the series on PC-3 it was 3.6 nM; with K562 it was less than 3 nM; in the series on WiDr, 27 nM. This compound came in with a concentration at 4 h in series [2] of 37 nM. Besides, the highest level in series [3] (Cmax) was 67 nM.
In turn, `Cc1cccc(Cl)c1NC(=O)c1cnc(Nc2cc(NCCN3CCOCC3)ncn2)s1` had an AUC(0-t) at 4 h in [1] of 17 µM·h. The half-maximal inhibitory concentration (IC50) in the series on MDA-MB-231 was 170 nM; in the series with PC-3 it was 82 nM; with K562, less than 2 nM; with WiDr, 270 nM. The compound also registered a concentration at 4 h in [2] of 1900 nM. Moreover, in series [3], the Cmax turned out to be 9600 nM.
Turning to `Cc1nc(NCCO)cc(Nc2ncc(C(=O)Nc3c(C)cccc3Cl)s2)n1`, in series [1], the AUC(0-t) at 4 h came out at 1.5 µM·h. The concentration for half-maximal inhibition (IC50) is 140 nM with MDA-MB-231, 27 nM in the series with PC-3, less than 4 nM in the series on K562 and 210 nM in the series on WiDr. The same compound showed a concentration at 4 h in series [2] of 170 nM. In series [3], this compound displayed a maximum concentration (Cmax) of 800 nM.
`Cc1cccc(Cl)c1NC(=O)c1cnc(Nc2cccc(NCCCN3CCOCC3)n2)s1` registered an exposure AUC(0-t) at 4 h in [1] of 13 µM·h. In addition, the IC50 in the series with MDA-MB-231 is 34 nM; in the series with PC-3, 10 nM; in the series with K562, less than 2 nM; in the series with WiDr, 32 nM. The compound further returned a concentration at 4 h in series [2] of 1100 nM. This compound had a Cmax in series [3] of 8600 nM.
`Cc1nc(NCCN2CCOCC2)cc(Nc2ncc(C(=O)Nc3c(C)cccc3Cl)s2)n1` gave an AUC(0-t) at 4 h in series [1] of 3.1 µM·h. The IC50 with MDA-MB-231 is 47 nM; in the series with PC-3, 25 nM; with K562 it was less than 1 nM; in the series on WiDr, 180 nM. Moreover, in series [2], the concentration at 4 h came to 280 nM. In series [3], the peak concentration (Cmax) was found to be 2200 nM.
`Cc1cccc(Cl)c1NC(=O)c1cnc(Nc2cccc(NCCCn3ccnc3)n2)s1` displayed an area under the curve AUC(0-t) at 4 h in series [1] of 0.16 µM·h. The fraction unbound at 10 µM in [14] was 0.01. Besides, the IC50 in the series on MDA-MB-231 is less than 3 nM; with PC-3 it was 2.8 nM; in the series with K562, less than 3 nM; with WiDr, 4.1 nM. This compound also yielded a concentration at 4 h in series [2] of 33 nM. Further, the Cmax in [3] came out at 88 nM.
In series [1], `Cc1nc(Nc2ncc(C(=O)Nc3c(C)cccc3Cl)s2)cc(N2CCC(CO)CC2)n1` registered an AUC(0-t) at 4 h of 3.5 µM·h. The IC50 in the series on MDA-MB-231 is 9 nM; with PC-3, 11 nM; in the series with K562, less than 1 nM; in the series with WiDr it was 41 nM. This compound displayed a concentration at 4 h in series [2] of 180 nM. In series [3], this compound displayed a Cmax of 2500 nM.
For `Cc1cc(Nc2ncc(C(=O)Nc3c(C)cccc3Cl)s2)nc(C)n1`, the results for the half-inhibitory concentration (IC50) with PC-3 and with K562 were 67 nM and 1.6 nM, respectively.
For the compound `Cc1nc(NCCCN2CCOCC2)cc(Nc2ncc(C(=O)Nc3c(C)cccc3Cl)s2)n1`, the exposure AUC(0-t) at 4 h in [1] was 11 µM·h. Besides, the fraction unbound at 10 µM in [14] is 0.08. Besides, the IC50 in the series with MDA-MB-231 was 23 nM; in the series on PC-3, 14 nM; with K562 it was less than 2 nM; in the series on WiDr, 27 nM. The compound also returned a concentration at 4 h in series [2] of 3100 nM. The compound further displayed a Cmax in series [3] of 3100 nM.
